pIC50: −log10 of the molar value.
What was measured:
CH1 = test: In vitro cytotoxicity against ovarian carcinoma cell line CH1.; assay type: functional, cell-based, Homo sapiens
Summary of the method: (§1)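 Cells seeded and left to attach overnight, then exposed in quadruplicate wells to compound (20 mM DMSO stock diluted in growth medium) at final 100 µM to 2.5 nM for 96 h at 37 °C. Cells fixed with 10% trichloroacetic acid, stained with 0.4% sulforhodamine B, absorbance read at 540 nm. IC50 from concentration versus percent absorbance of untreated wells.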

[1] = In vitro cytotoxicity against. ovarian carcinoma cell line CH1cisR (cisplatin resistant counter part of CH1).; assay type: functional, cell-based, Homo sapiens; summary of the method: as §1
Nucleic Acid [2] = test: Effect on thermal denaturation temperature of CT-DNA after incubation for 0 hours with the compound; assay type: functional; conditions: Bos taurus
Summary of the method: (§2)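 Calf thymus duplex DNA (100 µM in phosphate) with PBD at 20 µM (1:5 PBD/DNA ratio), added from concentrated MeOH solution. Buffer was 10 mM sodium phosphate, 1 mM Na2EDTA, pH 7.00. Incubated at 37 °C for the stated time, then A260 read while heating 40-98 °C at 1 °C/min. Tm taken from d(A260)/dT maxima, MeOH-corrected. ΔTm = Tm(DNA+PBD) − Tm(DNA alone). Mean of three determinations.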

Nucleic Acid [3] = test: Effect on thermal denaturation temperature of CT-DNA after incubation for 4 hours with the compound; assay type: functional; conditions: Bos taurus; summary of the method: as §2
Nucleic Acid [4] = test: Effect on thermal denaturation temperature of CT-DNA after incubation for 18 hours with the compound; assay type: functional; conditions: Bos taurus; summary of the method: as §2
SK-OV-3 = test: In vitro cytotoxicity against. ovarian carcinoma cell line SKOV-3.; assay type: functional, cell-based, Homo sapiens; summary of the method: as §1
A2780 [5] = test: In vitro cytotoxicity against. ovarian carcinoma cell line A2780cisR (cisplatin resistant counter part of A2780).; assay type: functional, cell-based, Homo sapiens; summary of the method: as §1
A2780 [6] = test: In vitro cytotoxicity against. ovarian carcinoma cell line A2780.; assay type: functional, cell-based, Homo sapiens; summary of the method: as §1
Nucleic Acid [7] = test: Effect on thermal denaturation temperature of CT-DNA after incubation for 36 hours with the compound; assay type: functional; conditions: Bos taurus; summary of the method: as §2

Compound	pIC50 (CH1; Homo sapiens, CH1)	pIC50 ([1]; Homo sapiens, CH1cisR)	ΔTm (Nucleic Acid [2])	ΔTm (Nucleic Acid [3])	ΔTm (Nucleic Acid [4])	pIC50 (SK-OV-3; Homo sapiens, SK-OV-3)	pIC50 (A2780 [5]; Homo sapiens, A2780)	pIC50 (A2780 [6]; Homo sapiens, A2780)	ΔTm (Nucleic Acid [7])	pIC50 (CH1; ch1)	pIC50 ([1]; ch1cisr)	pIC50 (SK-OV-3; sk-ov-3)	pIC50 (A2780 [5]; a2780)	pIC50 (A2780 [6]; a2780)
C=CCOc1cc2c(cc1OC)C(=O)N1CCC[C@H]1C=N2	6.80	6.87	0.4 °C	0.7 °C	0.8 °C	5.48	5.78	5.98						
COc1cc2c(cc1O)N=C[C@@H]1CCCN1C2=O			0.3 °C	0.5 °C	0.7 °C				0.7 °C					
CISPLATIN										7.54	6.77	5.38	5.21	6.80
COc1cc2c(cc1OCCCOc1cc3c(cc1OC)C(=O)N1CCC[C@H]1C=N3)N=C[C@@H]1CCCN1C2=O [DSB-120]	7.48	7.66	10.2 °C	13.1 °C	15.1 °C	6.13	6.68	8.14						
COc1cc2c(cc1OCC1CO1)N=C[C@@H]1CCCN1C2=O (some centres undefined)	7.23	7.33	0.5 °C	0.8 °C	1.3 °C	5.89	6.70	7.35	1.5 °C					
